Sampled rows, rich in hits. Any-hit rate of the full collection: about 1.4%.
core dimer inh: blocks dimerization of HCV core protein; TR-FRET GST/Flag-core106 dimerization, 1536-well; inhibition, % at 5 µM; hit rate 0.33% among 300,000; AID 1899;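 active means inhibition above the mean of all tested compounds plus 3 SD, set per screening campaign, cut at about 45% in these data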
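Material: GST/Flag-tagged HCV core106 proteins. Incubation: 4 h, 22.5 °C incubation. Read-out basis: inhibition (%) from 671 over 617 nm ratio. Measured by: TR-FRET, excitation 340 nm, emission 617 and 671 nm.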
ZTA counter: blocks Epstein-Barr virus ZTA, an EBNA-1 counter-screen; P03206; ZTA-DNA binding, fluorescence polarization; inhibition, % at 11 µM; hit rate 0.15% among 320,000; AID 2234; in the data active means inhibition above about 33%
Target sequence (P03206 whole entry, looked up): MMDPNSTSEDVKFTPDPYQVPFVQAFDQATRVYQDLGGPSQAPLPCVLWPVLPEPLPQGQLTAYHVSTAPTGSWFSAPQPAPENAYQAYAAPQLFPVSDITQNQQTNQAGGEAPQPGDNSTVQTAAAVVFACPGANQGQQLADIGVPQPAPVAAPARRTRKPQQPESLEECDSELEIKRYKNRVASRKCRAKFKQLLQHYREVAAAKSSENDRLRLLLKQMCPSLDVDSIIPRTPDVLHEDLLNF
NS3 helicase inh: HCV NS3 helicase inhibition; NS3 helicase DNA unwinding, Cy5 molecular beacon fluorescence; inhibition, % at 10.9 µM; hit rate 0.56% among 290,000; AID 1800;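 active means inhibition above the mean of all tested compounds plus 3 SD, set per campaign, cut at about 35% in these data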;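 further: 0% = DMSO wells and 100% = thioflavine S control wells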
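test system = hepatitis C virus NS3 helicase domain fragment enzyme | reagent = annealed dual-labelled DNA beacon duplex, ATP-started | times = 1 h at 25 °C | detection = Cy5 fluorescence, 0 and 60 min reads | read-out basis = percent inhibition from t60/t0 fluorescence ratio | control set = DMSO and thioflavine S | replication = one well per compound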
SUMO HTRF inh: blocks human SUMOylation mediated by UBC9. HTRF SUMOylation assay, SAE1/SAE2 + UBC9, in vitro. AID 2006. inhibition, % at 35 µM. hit rate 0.36% among 290,000. P63279; in the data active means inhibition above about 50%, passing the limit was not always enough; inconclusive means no clear call, values can overlap the other calls
Target sequence (P63279 whole entry, looked up): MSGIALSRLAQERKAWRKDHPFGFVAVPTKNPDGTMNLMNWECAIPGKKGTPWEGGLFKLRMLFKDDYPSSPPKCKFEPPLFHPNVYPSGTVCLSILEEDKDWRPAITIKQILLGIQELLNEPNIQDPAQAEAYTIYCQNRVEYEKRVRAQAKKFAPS
EBNA-1 inhibitor: blocks EBNA-1 binding to DNA; EBNA-1 DNA binding, fluorescence polarization; inhibition, % at 14.8 µM; hit rate 0.34% among 300,000; AID 1950; in the data active means inhibition above about 28%
NS3 helicase cf: HCV NS3 helicase inhibition, confirmation assay. shares compounds with NS3 helicase inh. AID 1943. NS3 helicase DNA unwinding, Cy5 molecular beacon fluorescence. inhibition, % at 10.9 µM. hit rate 31% among 1,600;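 active means inhibition above the mean of all tested compounds plus 3 SD, cutoff set per campaign, cut at about 36% in these data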
DNA FID counter: counter-screen for HCV NS3 helicase inhibitors: DNA intercalator displacement | inhibition, % at 7.9 µM | DNA fluorescent intercalator displacement, fluorescence | hit rate 4% among 1,600 | shares compounds with NS3 helicase inh; in the data active means inhibition above about 37%;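 further: 0% = vehicle and 100% = reference compound; higher means more displacement of ethidium bromide from the DNA hairpin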
FID counter DR: displaces fluorescent intercalator from DNA, HCV helicase counter-screen. shares compounds with NS3 helicase inh. fluorescent intercalator displacement from DNA, fluorescence. IC50, µM. 120 tested, under 10 active; call rule not given here
Active calls of the source: *; ? = inconclusive; · = no result shown; + = active, no number.

SMILES	core dimer inh	ZTA counter	NS3 helicase inh	SUMO HTRF inh	EBNA-1 inhibitor	NS3 helicase cf	DNA FID counter	others
O=c1nc2s/c(=C\c3ccco3)c(=O)n2nc1Cc1ccc(F)cc1	37	-3	47*	·	-2	9	5
Cc1ccccc1OC1CCN(C(=O)c2cc(COc3ccccc3)on2)CC1	10	-1	-20	-31	1	·	·
CCOC(=O)CC(NC(=O)Cc1ccccc1)c1ccccc1Cl (stereo not drawn)	9	-19	1	12	4	·	·
Cc1cccc(C=Nc2ccc3c4c(cccc24)CC3)c1O	-25	-11	32	10	-10	·	·
O=C1CC(NCc2ccc3c(c2)OCO3)C(=O)N1CCc1ccccc1 (stereo not drawn)	-3	-4	54*	-2	10	-13	-18
CCN(CC)CCn1cnc2c([nH]c3cccc(OC)c32)c1=O	-2	-1	42*	17	-11	-16	2
C[C@@]12C(=O)N(CCO)CC(=O)N1[C@H](/C=C/c1ccccc1)[C@@H]1C(=O)N(c3ccccc3)C(=O)[C@@H]12	8	18	10	11	5	·	·
COc1ccccc1OCCn1cc(/C=C(\C#N)C(=O)NCc2cccs2)c2ccccc21	24	8	5	14	6	·	·
COCCn1c(C)cc(C(=O)COc2ccc(N(C)S(=O)(=O)c3ccc(C)cc3)cc2)c1C	·	-6	·	·	·	·	·
CN1C(=O)[C@H]2[C@@H](/C=C/c3ccccc3)N3C(=O)CN(CCO)C(=O)[C@@]3(Cc3ccccc3)[C@H]2C1=O	-12	13	44*	-1	1	-14	-8
Cc1ccc(NC(=O)c2ccc(=O)n(CC(=O)Nc3ccccc3)n2)cc1	10	1	-2	32	-1	·	·
CCc1nnc(NC(=O)CC(C)c2ccccc2)s1 (stereo not drawn)	0	-3	-13	-5	-3	·	·
O=C(N/N=C/c1cc(Cl)cc([N+](=O)[O-])c1O)c1ccccc1NS(=O)(=O)c1cccs1	21	-4	1	100*	-9	·	·
O=[N+]([O-])c1ccc(N2CCN(S(=O)(=O)c3ccc4ccccc4c3)CC2)cc1NCC1CCCO1 (stereo not drawn)	25	0	53*	-17	0	6	-7
C=CCn1c(SCC(=O)NCCCC)nc2scc(-c3ccco3)c2c1=O	2	5	50*	22	10	82*	-9	FID counter DR=>79
COc1ccccc1CC(=O)Nc1ccc(S(=O)(=O)N(C)C2CCN(C)CC2)cc1	·	-5	·	·	·	·	·
CC1Sc2ccc(S(=O)(=O)CCC(=O)NC3CCCC(C)C3C)cc2NC1=O (stereo not drawn)	-12	-9	54*	-2	2	-13	-31
CCn1c(O)c(/C=C/C=C/C=Nc2ccccc2)sc1=S	28	14	14	1	-1	·	·
Cc1ccc(S(=O)(=O)N/N=C/c2cc(Br)ccc2O)cc1	8	16	20	16	6	·	·
CCOC(=O)c1cnc2c(ccc3ccccc32)c1NCCN(C)C	3	5	36*	9	-1	7	75*
CCOC(=O)c1[nH]c2ccc(OC)cc2c1NC(=O)c1ccc2c(c1)OCO2	-1	4	-6	-1	-20	·	·
O=C(CN1CCC(C(=O)O)CC1)Nc1ccccc1Oc1ccccc1	-3	21	37*	29	12	-13	-18
CC12CCC(=O)N1C(C(=O)Nc1cc(Cl)ccc1N1CCCC1)CS2 (stereo not drawn)	·	-2	·	·	·	·	·
O=C(CSc1ccc2nnc(-c3ccccn3)n2n1)Nc1ccccc1F	2	5	10	13	7	·	·
COCCN(C(=O)CNC(=O)c1ccco1)C(C(=O)NC1CCCC1)c1ccc(OC)cc1 (stereo not drawn)	-16	-7	44*	3	-4	-4	6
SMILES	core dimer inh	ZTA counter	NS3 helicase inh	SUMO HTRF inh	EBNA-1 inhibitor	NS3 helicase cf	DNA FID counter	others
Cc1ccc(S(=O)(=O)NCC(=O)N(CC(=O)NCC2CCCO2)Cc2ccco2)cc1 (stereo not drawn)	3	9	18	9	4	·	·
Cn1c(/C(C#N)=C/c2cccc(O)c2)nc2ccccc21	2	-4	-3	11	-1	·	·
O=C(Nc1ncc(Br)s1)C(Cc1ccccc1)n1cccc1 (stereo not drawn)	7	27	44*	-19	-2	-17	13
Cc1cccc(C(=O)Nc2scc(-c3ccc(Br)cc3)c2C(=O)O)c1	21	4	·	·	11	·	·
N#CC1=C(N)S[C@@H](C(=O)c2ccc(F)cc2)[C@@H]1c1cccs1	8	-5	39*	34	9	7	16
CN1N=C2c3ccccc3CCC2C1c1ccc(Cl)cc1 (stereo not drawn)	2	-5	0	1	7	·	·
CCCNc1c(F)c(F)c2c(C)c3ccccc3nc2c1F	24	6	41*	13	4	12	-8
COc1ccc(OC)c(C2C(C(=O)c3cc4ccccc4o3)=C(O)C(=O)N2c2cc(C)on2)c1 (stereo not drawn)	15	-18	37*	3	-5	80*	-6	FID counter DR=>79
CCOc1ccc(OCCCCN(C)C)cc1	-2	-5	49*	4	15	-7	15
COc1cc(C(c2c(C(=O)O)[nH]c3ccccc23)c2c(C(=O)O)[nH]c3ccccc23)ccc1OCc1ccccc1	36	21	37*	20	15	17	25
Oc1ccc(/C=N/Nc2cc(N3CCCC3)nc(N3CCCC3)n2)cc1O	21	11	56*	63*	3	8	23
CCOc1ccc(S(=O)(=O)N2CCC(C(=O)OC(C)C(=O)N(C)C3CCCCC3)CC2)cc1 (stereo not drawn)	5	3	-10	5	-6	·	·
Cc1cc(=O)n2nc(N3CCC(C(=O)NCc4cccc(Cl)c4)CC3)sc2n1	7	-10	-3	11	-19	·	·
Cc1cccc(C)c1NC(=O)CN(C)C(=O)C1=COCCO1	·	-9	·	·	·	·	·
COc1ccc(NC(=O)CCCc2ccccc2)cc1OC	-2	-2	16	2	-1	·	·
Oc1c(Br)cc(Br)cc1CNc1cccc2cccnc12	11	12	30	75*	6	·	·
NS(=O)(=O)c1ccc(N2C(=O)C(=O)/C(=C(/O)c3ccccc3)C2c2ccc(Cl)cc2)cc1 (stereo not drawn)	4	-1	41*	-9	0	11	-11
O=S(=O)(Cc1noc(-c2ccc(Cl)cc2)n1)Cc1ccco1	0	-9	52*	6	1	-11	0
CC(C)C/C(O)=C/c1nc2cc(Cl)ccc2oc1=O	-16	-25	38*	22	-6	-1	12
Cc1cccc(-c2oc3ccc(-c4ccc5c(c4)OCO5)cc3c2/C=C/c2ccc(N)cc2)c1	1	5	45*	17	5	-8	17
Cc1cc(C2C(C#N)=C(N)Oc3n[nH]c(C)c32)c(C)s1 (stereo not drawn)	0	2	0	12	-19	·	·
COc1ccc(CCN2C(=O)CC(Nc3ccc(N4CCOCC4)cc3)C2=O)cc1OC (stereo not drawn)	-1	12	46*	-14	-1	2	-18

From PubChem BioAssay
